Data published in ChEMBL document CHEMBL1649064, “Antimalarial activity of novel 5-aryl-8-aminoquinoline derivatives” (J Med Chem, 2011).
Values after ≈ are worked out from the molar mass of the structure shown. Active and inactive are the calls of the source. The rule behind the calls is not given here.

Assays:
[1] = Half life in human microsomes by LC-MS/MS analysis; assay type: ADME, Microsome
In short: (§1)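 Microsomal stability run on a robotic sample processor in 96-well format, following an internal SOP. Parent compound quantified by LC-MS/MS with fast LC gradient or isocratic methods.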

[2] = Half life in mouse microsomes by LC-MS/MS analysis; assay type: ADME, Microsome; in short: as §1
Plasmodium berghei [3] = test: Prophylactic antimalarial activity against Plasmodium berghei infected Exoerythrocytic mouse model; assay type: functional
In short: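 Mice infected with P. berghei sporozoites by intravenous inoculation. Compounds given orally once daily for 3 days at up to 320 mg/kg/day. Read-out was cure and delay of patency in groups of 4 mice.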

Plasmodium falciparum [4] = test: Antimalarial activity against mefloquine-resistant Plasmodium falciparum CDC Sierra Leone 1 D6 after 48 hrs by [3H]hypoxanthine uptake assay; assay type: functional, organism-based
In short: (§2)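 Compounds dissolved in DMSO, diluted 400-fold in RPMI 1640 with 25 mM Hepes, 32 mM NaHCO₃ and 10% Albumax I, then 2-fold serial dilutions over 11 concentrations. Parasites exposed 48 h at 37 °C under 5% O₂/5% CO₂/90% N₂, then [³H]-hypoxanthine added for a further 18 h. DNA harvested onto glass filters and counted. IC50 from a nonlinear regression logistic dose-response model.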

Plasmodium falciparum [5] = test: Antimalarial activity against mefloquine-susceptible Plasmodium falciparum CDC Indochina 3 W2 after 48 hrs by [3H]hypoxanthine uptake assay; assay type: functional, organism-based; in short: as §2
RAW264.7 = test: Cytotoxicity against mouse RAW264.7 cells after 24 hrs by MTT assay; assay type: cell-based; settings: RAW264.7, 24 h
In short: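 Macrophage line from ATCC, seeded at 2.5 × 10⁴ cells/well and left ~12 h. Drug stocks in DMSO, serially diluted to 0.29-48 μg/mL/well. Exposure 24 h, then drug removed and fresh medium added for a further 24 h recovery. Viability read by MTT. Controls were no-cell background, untreated cells and 0.6% DMSO. Duplicate runs, IC50 from sigmoidal variable-slope fit.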

[6] = Therapeutic index, ratio of IC50 for mouse RAW264.7 cells to IC50 for mefloquine-resistant Plasmodium falciparum CDC Sierra Leone 1 D6; assay type: cell-based; settings: read-out: TI
In short: (§3)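 RAW 264.7 macrophages seeded at 2.5 × 10⁴ cells/well and pre-incubated about 12 h. Exposed 24 h to 0.29-48 μg/mL of DMSO-dissolved drug, then drug removed, fresh medium added and 24 h recovery. Viability by MTT, with background, untreated and 0.6% DMSO controls. Duplicate runs, IC50 by sigmoidal variable-slope fit. Index is the macrophage IC50 over the P. falciparum IC50.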

[7] = Therapeutic index, ratio of IC50 for mouse RAW264.7 cells to IC50 for mefloquine-susceptible Plasmodium falciparum CDC Indochina 3 W2; assay type: cell-based; settings: read-out: TI; in short: as §3
Plasmodium berghei [8] = test: Prophylactic antimalarial activity against Plasmodium berghei infected Exoerythrocytic mouse model at 320 mg/kg, po for 3 days; assay type: functional, organism-based; design: dose 320 mg/kg
In short: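 Mice infected with P. berghei sporozoites by intravenous inoculation. Compound given orally daily for 3 days. Read-outs were cure and delay of patency.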

Compound | half-life [1] [h] | half-life [2] [h] | MAC (Plasmodium berghei [3]) [mg/kg/day] | MTD (Plasmodium berghei [3]) [mg/kg/day] | IC50 (Plasmodium falciparum [4]) [µg/mL] | IC50 (Plasmodium falciparum [5]) [µg/mL] | IC50 (RAW264.7) [µg/mL] | selectivity ratio [6] | selectivity ratio [7] | Activity (Plasmodium berghei [8])
COc1cc(C)c2c(Oc3cccc(C(F)(F)F)c3)c(OC)cc(NC(C)CCCN)c2n1 (stereo not drawn) [TAFENOQUINE] | > 1 | > 1 | 7.5 | 120 | 2.7 (≈ 5.83 µM) | 0.8 (≈ 1.73 µM) | 5.9 (≈ 12.7 µM) | 2.2 | 7.38 | –
COc1cccc(-c2c(OC)cc(NC(C)CCCNC(=O)OC(C)(C)C)c3nc(C(F)(F)F)cc(C)c23)c1 (stereo not drawn) | 0.15 | 0.133 | >960 | >960 | 0.3 (≈ 0.548 µM) | 0.6 (≈ 1.1 µM) | > 80.2 | > 267 | > 134 | inactive
COc1cccc(-c2c(OC)cc(NC(C)CCCN)c3nc(C(F)(F)F)cc(C)c23)c1.O=C(O)CCC(=O)O (stereo not drawn) | > 1 | > 1 | – | – | 0.3 | 0.6 | 1.5 | 5 | 2.5 | –
COc1cc(C)c2c(-c3ccc(C(F)(F)F)cc3)c(OC)cc(NC(C)CCCN)c2n1.O=C(O)CCC(=O)O (stereo not drawn) | > 1 | > 1 | >480 | >480 | 2.2 | 1.3 | 1.2 | 0.54 | 0.92 | inactive
COc1cc(C)c2c(-c3ccc(Cl)c(Cl)c3)c(OC)cc(NC(C)CCCN)c2n1.O=C(O)CCC(=O)O (stereo not drawn) | > 1 | > 1 | >480 | 120 | 2.9 | 1.2 | 1.7 | 0.58 | 1.42 | inactive
COc1cc(NC(C)CCCN)c2ncccc2c1 (stereo not drawn) [PRIMAQUINE] | > 1 | 0.35 | 60 | <120 | 2.1 (≈ 8.1 µM) | 0.9 (≈ 3.47 µM) | 38.7 (≈ 149 µM) | 18.4 | 43 | –
COc1cc(C)c2c(-c3cccc(C(F)(F)F)c3)c(OC)cc(NC(C)CCCN)c2n1.O=C(O)CCC(=O)O (stereo not drawn) | > 1 | > 1 | >480 | >480 | 2.7 | 1.3 | 1.3 | 0.48 | 1 | inactive
COc1cc(NC(C)CCCN)c2nc(C(F)(F)F)cc(C)c2c1-c1cccc(C)c1.O=C(O)CCC(=O)O (stereo not drawn) | > 1 | > 1 | – | – | 0.2 | 0.9 | 1.8 | 9 | 2 | –
COc1cc(C)c2c(-c3ccccc3)c(OC)cc(NC(C)CCCN)c2n1.O=C(O)CCC(=O)O (stereo not drawn) | > 1 | > 1 | – | – | 3.2 | 1.3 | 1.9 | 0.59 | 1.46 | –
COc1cc(NC(C)CCCNC(=O)OC(C)(C)C)c2nc(C(F)(F)F)cc(C)c2c1-c1ccc(C(F)(F)F)cc1 (stereo not drawn) | 0.5 | 0.267 | >960 | >960 | 1.3 (≈ 2.22 µM) | 1.4 (≈ 2.39 µM) | > 48 | > 36 | > 34 | inactive
COc1cccc(-c2c(OC)cc(NC(C)CCCN)c3nc(OC)cc(C)c23)c1.O=C(O)CCC(=O)O (stereo not drawn) | > 1 | > 1 | >480 | >480 | 2.8 | 0.8 | 3.1 | 1.11 | 3.87 | inactive
COc1cc(NC(C)CCCNC(=O)OC(C)(C)C)c2nc(C(F)(F)F)cc(C)c2c1-c1cccc(C(F)(F)F)c1 (stereo not drawn) | 0.3 | 0.3 | >960 | >960 | 1.1 (≈ 1.88 µM) | 2.8 (≈ 4.78 µM) | > 48 | > 39.7 | > 17 | inactive
COc1cc(C)c2c(-c3cccc(C)c3)c(OC)cc(NC(C)CCCN)c2n1.O=C(O)CCC(=O)O (stereo not drawn) | > 1 | > 1 | 960 | 960 | 1.3 | 0.7 | 1.9 | 1.46 | 2.71 | Active
COc1cc(NC(C)CCCNC(=O)OC(C)(C)C)c2nc(C(F)(F)F)cc(C)c2c1-c1cccc(C)c1 (stereo not drawn) | 0.217 | 0.183 | >960 | >960 | 0.2 (≈ 0.376 µM) | 0.9 (≈ 1.69 µM) | > 48 | > 240 | > 59 | inactive
COc1cc(NC(C)CCCN)c2nc(C(F)(F)F)cc(C)c2c1-c1ccccc1.O=C(O)CCC(=O)O (stereo not drawn) | > 1 | > 1 | >960 | 480 | 2.8 | 1.4 | 3.1 | 1.11 | 2.21 | inactive
COc1cc(NC(C)CCCN)c2nc(C(F)(F)F)cc(C)c2c1-c1cccc(C(F)(F)F)c1.O=C(O)CCC(=O)O (stereo not drawn) | > 1 | > 1 | – | – | 1.4 | 0.5 | 1.5 | 1.07 | 3 | –
COc1cc(NC(C)CCCN)c2nc(C(F)(F)F)cc(C)c2c1-c1ccc(C(F)(F)F)cc1.O=C(O)CCC(=O)O (stereo not drawn) | > 1 | > 1 | – | – | 1.7 | 0.8 | 10.1 | 5.94 | 12.6 | –
